Experimental data taken from publication PMC6215875 (Cancer Science, 2018).
Read-outs that look alike come from different tables or passages of the source.

Key:
[1] = tested on: GIST-T1 cells; assay: Cell proliferation assay, GIST-T1; format: cell-based; conditions: imatinib-sensitive GIST-T1, Figure S2A
Method in brief: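 GIST-T1 cells were grown in RPMI-1640 with 10% FBS at 37°C, 5% CO₂. 4 × 10⁴ cells were exposed to a range of test compound doses for 120 h. They were then stained with methylene blue for 1 h, and absorbance was read at […].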

[2] = tested on: KIT mutants; format: cell-based; conditions: 1 μmol/L; for suppression of KIT activation (phosphorylation): COS-1, 4 double mutations (∆557-558 with V654A, T670I, D820G or N822K); for suppression of KIT phosphorylation: COS-1, single mutations in exons 13, 14, and 17, 30 minutes
[3] = tested on: GIST48 cells; assay: Cell cycle analysis, GIST48; format: cell-based; conditions: GIST48, 1 μmol/L
Method in brief: (§1)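 Test compound added at the doses stated, and cells harvested over a time course. Cells washed twice in PBS, fixed overnight in cold 70% ethanol, and pelleted at 5000 g for 5 min. Pellets incubated with 0.2 mg/mL RNase A for 1 h, then stained with 20 μg/mL propidium iodide at room temperature. DNA content read by flow cytometry. Mean ± SE of triplicate experiments.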

[4] = target: KIT mutants (Homo sapiens, UniProt P10721, D816V); conditions: COS-1, D816V in exon 17; cited from earlier work
[5] = tested on: GIST430 xenograft; assay: GIST430 xenograft in NOD-SCID mice; format: in vivo; conditions: for KIT and KIT phosphorylation in tumors compared with controls: GIST430 xenograft tumors after treatment, Figure 6B
Method in brief: (§2)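 Male NOD-SCID mice (6–8 weeks, SPF) received GIST430 cells (2 × 10⁷/mouse) s.c. At 50–100 mm³, vehicle or test compound in 20% (2-hydroxypropyl)-β-cyclodextrin was given orally on days 1–5 weekly for 2 weeks. Controls n=5, treated groups n=6. Tumor volume (length × width² × π/6) and body weight were recorded three times weekly up to 16 days. Comparison: Wilcoxon rank sum.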

[6] = Body weight and survival of GIST430 xenograft mice; format: in vivo; conditions: regorafenib 30 mg/kg; for body weight (mean ± SE): oral, 2 weeks, BPR1J373 50 mg/kg, sunitinib 40 mg/kg
Method in brief: as §2

[7] = tested on: advanced GIST; conditions: cited from earlier work; for median PFS: advanced GIST patients
[8] = tested on: GIST430 cells; assay: Cell cycle analysis, GIST430; format: cell-based; conditions: BPR1J373 at 10 nmol/L, 100 nmol/L, and 1 μmol/L
Method in brief: as §1

Sequence of KIT mutants (Homo sapiens, UniProt P10721, D816V) (P10721 26-976 D816V): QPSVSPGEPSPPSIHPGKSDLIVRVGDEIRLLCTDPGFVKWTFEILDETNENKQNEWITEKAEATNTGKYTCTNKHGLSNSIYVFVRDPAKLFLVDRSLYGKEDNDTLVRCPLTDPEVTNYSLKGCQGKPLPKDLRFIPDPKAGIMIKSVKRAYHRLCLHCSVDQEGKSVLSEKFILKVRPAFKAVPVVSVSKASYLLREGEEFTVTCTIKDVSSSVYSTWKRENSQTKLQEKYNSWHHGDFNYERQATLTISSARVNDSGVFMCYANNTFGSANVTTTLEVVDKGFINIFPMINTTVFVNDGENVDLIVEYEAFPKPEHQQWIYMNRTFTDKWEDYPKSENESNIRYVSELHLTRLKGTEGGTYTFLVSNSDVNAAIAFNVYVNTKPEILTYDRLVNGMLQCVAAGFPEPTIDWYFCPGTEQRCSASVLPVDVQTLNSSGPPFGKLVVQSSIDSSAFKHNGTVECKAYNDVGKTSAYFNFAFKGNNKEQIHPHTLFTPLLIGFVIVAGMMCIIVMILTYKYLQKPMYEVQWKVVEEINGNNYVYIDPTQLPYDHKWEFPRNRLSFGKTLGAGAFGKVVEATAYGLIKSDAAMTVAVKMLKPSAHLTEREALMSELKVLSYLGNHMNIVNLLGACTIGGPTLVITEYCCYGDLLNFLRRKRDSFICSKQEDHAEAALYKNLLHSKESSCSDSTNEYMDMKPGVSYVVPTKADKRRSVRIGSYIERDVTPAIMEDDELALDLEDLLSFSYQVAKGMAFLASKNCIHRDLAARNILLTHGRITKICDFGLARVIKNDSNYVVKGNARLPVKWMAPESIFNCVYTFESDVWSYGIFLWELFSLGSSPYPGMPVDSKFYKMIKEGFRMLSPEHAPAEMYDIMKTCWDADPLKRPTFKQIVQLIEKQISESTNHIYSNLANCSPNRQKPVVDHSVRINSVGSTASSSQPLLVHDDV

Structure (SMILES)	antiproliferative effect [1]	suppression of KIT activation (phosphorylation) [2]	suppression of KIT phosphorylation [2]	cell cycle change [3]	suppression of KIT phosphorylation [4]	KIT and KIT phosphorylation in tumors compared with controls [5]	antitumor effect vs control, P (Wilcoxon rank sum test) ([5]; oral, day 1 to day 5 per week for 2 weeks, BPR1J373 50 mg/kg, sunitinib 40 mg/kg)	body weight (mean ± SE) [6] [g]	median PFS ([7]; second-line treatment) [months]	cell cycle change [8]	mice that died before completion of the experiment ([6]; 6 mice, died at day 14)	median PFS ([7]; third-line treatment, phase III) [months]	disease control rate ([7]; advanced GIST, initial phase II study) [%]
Cc1cn(-c2cc(NC(=O)c3ccc(C)c(Nc4nccc(-c5cccnc5)n4)c3)cc(C(F)(F)F)c2)cn1 [Nilotinib]	best antiproliferative effects	variable effects	differentially suppressed	Neither 1 μmol/L imatinib nor nilotinib induced S or G2/M arrest	resistant	–	–	–	–	–	–	–	–
CCN(CC)CCNC(=O)c1c(C)[nH]c(/C=C2\C(=O)Nc3ccc(F)cc32)c1C [Sunitinib]	best antiproliferative effects	variable effects	differentially suppressed	–	resistant	decreased expression levels of KIT and KIT phosphorylation	0.03	29.1 ± 1.04	6.8	–	–	–	–
CNC(=O)c1cc(Oc2ccc(NC(=O)Nc3ccc(Cl)c(C(F)(F)F)c3)c(F)c2)ccn1 [Regorafenib]	–	variable effects	differentially suppressed	only a mild increase in subG1 and a mild decrease in S and G2/M proportions	–	decreased expression levels of KIT and KIT phosphorylation	–	28.82 ± 0.52	–	did not induce significant cell cycle changes	1	4.8	–
Cc1ccc(NC(=O)c2ccc(CN3CCN(C)CC3)cc2)cc1Nc1nccc(-c2cccnc2)n1 [Imatinib]	–	variable effects	differentially suppressed	Neither 1 μmol/L imatinib nor nilotinib induced S or G2/M arrest	resistant	–	–	–	–	–	–	–	81.6
